Source: ChEMBL document CHEMBL4118021, “Studies of TAK1-centered polypharmacology with novel covalent TAK1 inhibitors” (Bioorg Med Chem, 2017)
Blank lines part the entries; values can stand above or below the compound they belong to. The source made the active and inactive calls. No cut-off for these calls is given here.

Legend:
[1] = molecular target: Protein LSM12 (Homo sapiens) (UniProt Q3MHD2); assay: Binding affinity to LSM12 in human NCI-H23 cells at 1 uM by mass spectrometry based pull down assay; type: cell-based
[2] = molecular target: Protein NipSnap homolog 1 (Homo sapiens) (UniProt Q9BPW8); assay: Binding affinity to NIPSNAP1 in human NCI-H358 cells at 1 uM by mass spectrometry based pull down assay; type: cell-based
[3] = molecular target: Signal recognition particle subunit SRP54 (Homo sapiens) (UniProt P61011); assay: Binding affinity to SRP54 in human NCI-H358 cells at 1 uM by mass spectrometry based pull down assay; type: cell-based
[4] = molecular target: Vesicle-fusing ATPase (Homo sapiens) (UniProt P46459); assay: Binding affinity to NSF in human NCI-H358 cells at 1 uM by mass spectrometry based pull down assay; type: cell-based
[5] = molecular target: LIM domain kinase 1 (Homo sapiens) (UniProt P53667); assay: Binding affinity to LIMK1 in human NCI-H23 cells at 1 uM by mass spectrometry based pull down assay; type: cell-based
[6] = molecular target: T1, 80S Ribosome (Homo sapiens) (UniProt P08865+P42677+P62753+P15880+P23396+P61247+P62701+P22090+P46782+P62081+P62241+P46781+P46783+P62280+P25398+P62277+P62263+P62841+P62244+P62249+P08708+P62269+P39019+P60866+P63220+P62266+P62847+P62851+P62854+P62979+P62857+P62273+P62861+P39023+P36578+P46777+Q02878+P18124+P62424+P62917+P32969+P27635+P62906+P62913+P30050+P26373+P40429+P50914+P61313+P18621+Q07020+Q02543+P84098+P46778+P35268+P62829+P62750+P83731+P61254+P61353+P46776+P46779+P47914+P62888+P62899+P62910+P49207+P42766+P18077+Q9Y3U8+P83881+P61927+P61513+P63173+P62891+P62945+P05388+P05386); assay: Binding affinity to RPL9 in human NCI-H358 cells at 1 uM by mass spectrometry based pull down assay; type: cell-based
[7] = molecular target: Proteasome subunit beta type-6 (Homo sapiens) (UniProt P28072); assay: Binding affinity to PSMB6 in human NCI-H23 cells at 1 uM by mass spectrometry based pull down assay; type: cell-based
[8] = molecular target: Importin subunit alpha-1 (Homo sapiens) (UniProt P52292); assay: Binding affinity to KPNA2 in human NCI-H358 cells at 1 uM by mass spectrometry based pull down assay; type: cell-based
[9] = molecular target: Amidophosphoribosyltransferase (Homo sapiens) (UniProt Q06203); assay: Binding affinity to PPAT in human NCI-H358 cells at 1 uM by mass spectrometry based pull down assay; type: cell-based
[10] = molecular target: 5'-nucleotidase domain-containing protein 1 (Homo sapiens) (UniProt Q5TFE4); assay: Binding affinity to NT5DC1 in human NCI-H23 cells at 1 uM by mass spectrometry based pull down assay; type: cell-based
[11] = molecular target: T1, 80S Ribosome (Homo sapiens); assay: Binding affinity to RPL10A in human NCI-H358 cells at 1 uM by mass spectrometry based pull down assay; type: cell-based
[12] = molecular target: Aldehyde dehydrogenase family 3 member A2 (Homo sapiens) (UniProt P51648); assay: Binding affinity to ALDH3A2 in human NCI-H23 cells at 1 uM by mass spectrometry based pull down assay; type: cell-based
[13] = molecular target: Thioredoxin-related transmembrane protein 1 (Homo sapiens) (UniProt Q9H3N1); assay: Binding affinity to TMX1 in human NCI-H23 cells at 1 uM by mass spectrometry based pull down assay; type: cell-based
[14] = molecular target: T1, 80S Ribosome (Homo sapiens); assay: Binding affinity to RPL27 in human NCI-H23 cells at 1 uM by mass spectrometry based pull down assay; type: cell-based
[15] = molecular target: E3 ubiquitin-protein ligase HUWE1 (Homo sapiens) (UniProt Q7Z6Z7); assay: Binding affinity to HUWE1 in human NCI-H23 cells at 1 uM by mass spectrometry based pull down assay; type: cell-based
[16] = molecular target: Methylosome protein WDR77 (Homo sapiens) (UniProt Q9BQA1); assay: Binding affinity to WDR77 in human NCI-H23 cells at 1 uM by mass spectrometry based pull down assay; type: cell-based
[17] = molecular target: Aurora kinase B (Homo sapiens) (UniProt Q96GD4); assay: Binding affinity to AURKB in human NCI-H358 cells at 1 uM by mass spectrometry based pull down assay; type: cell-based
[18] = molecular target: MAP kinase-interacting serine/threonine-protein kinase 2 (Homo sapiens) (UniProt Q9HBH9); assay: Binding affinity to MKNK2 in human NCI-H358 cells at 1 uM by mass spectrometry based pull down assay; type: cell-based
[19] = molecular target: Alpha-2-HS-glycoprotein (Homo sapiens) (UniProt P02765); assay: Binding affinity to AHSG in human NCI-H358 cells at 1 uM by mass spectrometry based pull down assay; type: cell-based
Method in brief: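 NCI-H23 or NCI-H358 cells were grown and lysed. Lysates were incubated overnight at 4 °C with 1 μM biotinylated covalent probe or DMSO, then pulled down on streptavidin beads. Proteins were run on polyacrylamide gels and stained with Coomassie. Bands were excised, digested and identified by mass spectrometry.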

[20] = molecular target: Eukaryotic translation initiation factor 3 subunit I (Homo sapiens) (UniProt Q13347); assay: Binding affinity to EIF3I in human NCI-H23 cells at 1 uM by mass spectrometry based pull down assay; type: cell-based
[21] = molecular target: Acylamino-acid-releasing enzyme (Homo sapiens) (UniProt P13798); assay: Binding affinity to APEH in human NCI-H358 cells at 1 uM by mass spectrometry based pull down assay; type: cell-based
[22] = molecular target: Fructose-2,6-bisphosphatase TIGAR (Homo sapiens) (UniProt Q9NQ88); assay: Binding affinity to TIGAR in human NCI-H23 cells at 1 uM by mass spectrometry based pull down assay; type: cell-based
[23] = molecular target: Protein transport protein Sec16A (Homo sapiens) (UniProt O15027); assay: Binding affinity to SEC16A in human NCI-H358 cells at 1 uM by mass spectrometry based pull down assay; type: cell-based
[24] = molecular target: Methionine--tRNA ligase, cytoplasmic (Homo sapiens) (UniProt P56192); assay: Binding affinity to MARS in human NCI-H358 cells at 1 uM by mass spectrometry based pull down assay; type: cell-based
[25] = molecular target: Cyclin-dependent kinase-like 2 (Homo sapiens) (UniProt Q92772); assay: Inhibition of human CDKL2 (1 to 327 residues) expressed in bacterial expression system assessed as enzyme activity at 1 uM by KINOMEScan assay relative to control; parameters: scale not given: the % may be the effect or the level left
Method in brief: (§1)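 In vitro ATP-site competition binding assay (KinomeScan) across a panel of 456 kinases. Compound was tested at 1 and 10 μM. The read-out is the binding inhibition score relative to control.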

[26] = molecular target: Activin receptor type-1 (Homo sapiens) (UniProt Q04771); assay: Inhibition of human ACVR1 (188 to 509 residues) expressed in bacterial expression system assessed as enzyme activity at 10 uM by KINOMEScan assay relative to control; parameters: scale not given: the % may be the effect or the level left; method in brief: as §1

Chain of Proteasome subunit beta type-6 (Homo sapiens) (P28072 whole entry): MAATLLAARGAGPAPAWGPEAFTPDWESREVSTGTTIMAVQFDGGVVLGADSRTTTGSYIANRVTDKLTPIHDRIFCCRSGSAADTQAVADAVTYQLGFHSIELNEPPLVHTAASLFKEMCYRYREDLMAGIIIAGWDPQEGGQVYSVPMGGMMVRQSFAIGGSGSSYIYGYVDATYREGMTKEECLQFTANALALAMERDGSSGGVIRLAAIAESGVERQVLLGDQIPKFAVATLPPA
Chain of Aurora kinase B (Homo sapiens) (Q96GD4 whole entry): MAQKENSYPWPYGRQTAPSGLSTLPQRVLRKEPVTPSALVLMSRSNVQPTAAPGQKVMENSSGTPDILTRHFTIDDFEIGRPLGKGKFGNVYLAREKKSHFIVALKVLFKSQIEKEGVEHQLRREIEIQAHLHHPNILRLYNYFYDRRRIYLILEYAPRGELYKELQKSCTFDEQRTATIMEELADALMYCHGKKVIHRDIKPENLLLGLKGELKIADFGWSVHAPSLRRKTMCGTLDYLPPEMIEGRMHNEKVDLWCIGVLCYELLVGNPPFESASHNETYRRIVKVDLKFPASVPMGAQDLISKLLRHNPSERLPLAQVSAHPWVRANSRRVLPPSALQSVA
Chain of Fructose-2,6-bisphosphatase TIGAR (Homo sapiens) (Q9NQ88 whole entry): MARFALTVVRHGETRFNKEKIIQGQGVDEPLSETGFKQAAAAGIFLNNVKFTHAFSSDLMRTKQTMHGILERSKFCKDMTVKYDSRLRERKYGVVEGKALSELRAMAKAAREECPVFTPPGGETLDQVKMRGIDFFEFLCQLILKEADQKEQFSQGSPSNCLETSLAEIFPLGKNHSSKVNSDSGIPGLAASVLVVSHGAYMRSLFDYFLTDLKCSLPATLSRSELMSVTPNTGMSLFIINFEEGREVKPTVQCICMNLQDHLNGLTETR
Chain of Aldehyde dehydrogenase family 3 member A2 (Homo sapiens) (P51648 whole entry): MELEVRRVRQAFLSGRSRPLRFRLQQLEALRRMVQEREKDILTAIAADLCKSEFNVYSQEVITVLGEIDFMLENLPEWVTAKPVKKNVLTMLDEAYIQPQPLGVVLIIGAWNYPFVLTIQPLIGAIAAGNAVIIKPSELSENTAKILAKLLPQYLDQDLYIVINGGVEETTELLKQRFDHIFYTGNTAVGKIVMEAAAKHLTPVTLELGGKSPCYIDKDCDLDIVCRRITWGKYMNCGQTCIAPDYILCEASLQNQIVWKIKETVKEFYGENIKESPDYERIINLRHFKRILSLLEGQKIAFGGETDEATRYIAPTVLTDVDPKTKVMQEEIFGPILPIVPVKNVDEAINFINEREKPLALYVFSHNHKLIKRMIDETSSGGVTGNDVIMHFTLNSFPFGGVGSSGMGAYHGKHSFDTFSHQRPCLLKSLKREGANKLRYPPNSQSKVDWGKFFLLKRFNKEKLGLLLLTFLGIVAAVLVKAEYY
Chain of Thioredoxin-related transmembrane protein 1 (Homo sapiens) (Q9H3N1 whole entry): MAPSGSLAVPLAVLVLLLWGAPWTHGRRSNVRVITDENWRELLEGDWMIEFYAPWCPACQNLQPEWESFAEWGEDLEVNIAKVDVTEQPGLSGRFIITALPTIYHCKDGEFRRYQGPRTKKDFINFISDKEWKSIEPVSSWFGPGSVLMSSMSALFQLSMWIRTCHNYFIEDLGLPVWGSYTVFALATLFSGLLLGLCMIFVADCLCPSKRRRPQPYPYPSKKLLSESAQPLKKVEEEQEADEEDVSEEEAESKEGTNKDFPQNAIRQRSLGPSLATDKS
Chain of Protein NipSnap homolog 1 (Homo sapiens) (Q9BPW8 whole entry): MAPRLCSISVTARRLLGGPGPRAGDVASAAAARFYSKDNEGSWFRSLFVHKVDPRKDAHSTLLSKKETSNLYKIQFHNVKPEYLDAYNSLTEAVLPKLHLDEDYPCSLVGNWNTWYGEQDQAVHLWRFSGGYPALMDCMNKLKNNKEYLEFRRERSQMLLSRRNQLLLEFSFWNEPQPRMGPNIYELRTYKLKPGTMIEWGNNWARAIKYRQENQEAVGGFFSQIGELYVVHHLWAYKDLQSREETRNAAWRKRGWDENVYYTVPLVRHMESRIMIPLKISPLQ
Chain of Protein transport protein Sec16A (Homo sapiens) (O15027 whole entry): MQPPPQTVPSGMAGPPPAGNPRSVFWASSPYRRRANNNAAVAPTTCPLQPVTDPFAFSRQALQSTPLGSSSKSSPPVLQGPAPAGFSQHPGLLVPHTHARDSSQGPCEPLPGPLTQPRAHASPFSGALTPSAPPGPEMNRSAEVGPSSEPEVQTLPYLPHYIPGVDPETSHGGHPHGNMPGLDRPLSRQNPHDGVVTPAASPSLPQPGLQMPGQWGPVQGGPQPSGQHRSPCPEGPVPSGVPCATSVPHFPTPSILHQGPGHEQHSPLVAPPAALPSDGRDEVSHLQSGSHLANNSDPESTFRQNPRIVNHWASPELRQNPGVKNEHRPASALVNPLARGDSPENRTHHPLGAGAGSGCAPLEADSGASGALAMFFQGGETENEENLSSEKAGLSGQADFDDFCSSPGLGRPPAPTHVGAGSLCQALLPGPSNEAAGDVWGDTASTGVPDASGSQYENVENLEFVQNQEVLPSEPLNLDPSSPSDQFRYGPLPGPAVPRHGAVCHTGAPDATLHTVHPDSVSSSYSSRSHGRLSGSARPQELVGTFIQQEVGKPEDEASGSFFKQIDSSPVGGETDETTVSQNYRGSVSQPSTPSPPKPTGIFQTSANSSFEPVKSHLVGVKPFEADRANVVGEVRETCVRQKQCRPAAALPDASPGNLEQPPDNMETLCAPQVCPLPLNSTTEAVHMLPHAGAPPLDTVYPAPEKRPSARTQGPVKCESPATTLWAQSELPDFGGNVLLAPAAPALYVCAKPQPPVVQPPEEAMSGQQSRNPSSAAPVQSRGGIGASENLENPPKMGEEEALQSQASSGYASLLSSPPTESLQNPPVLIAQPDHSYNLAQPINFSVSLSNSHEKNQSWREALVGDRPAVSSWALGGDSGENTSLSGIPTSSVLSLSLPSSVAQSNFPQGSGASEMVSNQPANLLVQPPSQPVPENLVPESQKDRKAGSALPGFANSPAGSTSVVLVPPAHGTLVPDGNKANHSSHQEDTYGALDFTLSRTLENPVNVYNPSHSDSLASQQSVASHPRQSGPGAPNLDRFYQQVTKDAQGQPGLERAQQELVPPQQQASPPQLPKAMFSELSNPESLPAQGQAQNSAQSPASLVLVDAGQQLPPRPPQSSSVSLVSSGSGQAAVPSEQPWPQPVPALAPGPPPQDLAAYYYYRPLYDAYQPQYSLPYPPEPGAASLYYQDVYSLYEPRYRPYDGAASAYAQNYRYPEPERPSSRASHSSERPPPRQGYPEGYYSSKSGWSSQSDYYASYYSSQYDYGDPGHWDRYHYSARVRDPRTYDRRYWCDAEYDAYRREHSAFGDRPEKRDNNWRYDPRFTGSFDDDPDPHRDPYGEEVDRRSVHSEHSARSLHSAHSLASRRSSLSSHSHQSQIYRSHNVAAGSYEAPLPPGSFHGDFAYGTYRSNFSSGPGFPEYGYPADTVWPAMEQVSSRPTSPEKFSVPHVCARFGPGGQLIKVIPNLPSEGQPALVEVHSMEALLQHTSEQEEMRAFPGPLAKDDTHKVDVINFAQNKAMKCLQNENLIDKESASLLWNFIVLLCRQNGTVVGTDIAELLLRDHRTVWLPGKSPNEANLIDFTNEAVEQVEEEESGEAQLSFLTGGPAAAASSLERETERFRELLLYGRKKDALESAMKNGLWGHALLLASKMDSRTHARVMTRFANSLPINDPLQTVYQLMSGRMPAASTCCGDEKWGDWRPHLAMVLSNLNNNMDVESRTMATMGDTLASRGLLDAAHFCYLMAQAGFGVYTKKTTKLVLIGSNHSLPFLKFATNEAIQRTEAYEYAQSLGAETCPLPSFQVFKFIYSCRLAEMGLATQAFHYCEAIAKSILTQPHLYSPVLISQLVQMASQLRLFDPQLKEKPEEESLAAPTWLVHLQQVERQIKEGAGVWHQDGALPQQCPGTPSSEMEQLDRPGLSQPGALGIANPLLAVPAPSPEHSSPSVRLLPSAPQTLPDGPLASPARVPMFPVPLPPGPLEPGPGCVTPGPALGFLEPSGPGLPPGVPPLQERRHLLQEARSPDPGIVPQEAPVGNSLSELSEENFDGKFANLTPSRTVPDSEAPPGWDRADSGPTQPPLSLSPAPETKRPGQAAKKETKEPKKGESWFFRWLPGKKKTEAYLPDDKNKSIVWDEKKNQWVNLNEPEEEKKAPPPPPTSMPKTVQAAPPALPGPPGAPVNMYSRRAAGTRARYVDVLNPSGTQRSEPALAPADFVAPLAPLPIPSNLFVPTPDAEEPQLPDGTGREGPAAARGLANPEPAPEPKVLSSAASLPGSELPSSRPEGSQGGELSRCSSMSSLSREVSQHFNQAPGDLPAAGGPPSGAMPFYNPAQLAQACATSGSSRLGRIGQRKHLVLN
Chain of Amidophosphoribosyltransferase (Homo sapiens) (Q06203 whole entry, the tested form may be a part): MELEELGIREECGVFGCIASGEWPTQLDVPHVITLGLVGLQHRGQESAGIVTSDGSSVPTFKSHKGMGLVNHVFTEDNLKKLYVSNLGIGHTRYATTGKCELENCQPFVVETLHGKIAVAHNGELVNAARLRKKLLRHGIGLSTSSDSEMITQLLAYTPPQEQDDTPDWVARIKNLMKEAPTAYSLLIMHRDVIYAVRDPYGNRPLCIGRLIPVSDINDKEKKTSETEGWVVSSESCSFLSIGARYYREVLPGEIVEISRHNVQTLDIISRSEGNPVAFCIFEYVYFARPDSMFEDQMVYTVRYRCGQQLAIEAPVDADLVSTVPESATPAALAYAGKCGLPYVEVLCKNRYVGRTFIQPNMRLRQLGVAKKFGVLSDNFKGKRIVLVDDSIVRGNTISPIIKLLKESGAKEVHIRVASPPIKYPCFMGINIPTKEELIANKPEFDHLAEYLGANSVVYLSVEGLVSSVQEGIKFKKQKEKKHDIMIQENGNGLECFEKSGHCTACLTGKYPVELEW
Chain of Protein LSM12 (Homo sapiens) (Q3MHD2 whole entry): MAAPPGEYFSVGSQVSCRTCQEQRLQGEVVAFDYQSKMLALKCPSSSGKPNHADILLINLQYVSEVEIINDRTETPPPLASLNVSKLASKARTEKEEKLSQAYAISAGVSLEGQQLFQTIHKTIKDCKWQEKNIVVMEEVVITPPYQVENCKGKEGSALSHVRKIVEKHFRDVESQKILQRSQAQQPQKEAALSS

Activity [1]: Active
Activity [2]: Active
Activity [3]: Active
Activity [4]: Active
Activity [5]: Active
Activity [6]: Active
Activity [7]: Active
Activity [8]: Active
Activity [9]: Active
Activity [10]: Active
Activity [11]: Active
Activity [12]: Active
Activity [13]: Active
Activity [14]: Active
Activity [15]: Active
Activity [16]: Active
Activity [17]: Active
Activity [18]: Active
Activity [19]: Active
Activity [20]: Active
Activity [21]: Active
Activity [22]: Active
Activity [23]: Active
Activity [24]: Active
Compound: C=CC(=O)Nc1ccccc1Nc1nc(Nc2ccc(N3CCN(CCOCCOCCOCCNC(=O)CCCC[C@@H]4SC[C@@H]5NC(=O)N[C@@H]54)CC3)cc2)ncc1Cl

Compound: COc1cc(O)c2c(c1)/C=C/C[C@H](O)[C@H](O)C(=O)/C=C\C[C@H](C)OC2=O
Activity [25]: 76%
Activity [26]: 1.9%
